The text below walks through data of ChEMBL document CHEMBL3352170, “Sulfonamides as multifunctional agents for Alzheimer's disease” (Bioorg Med Chem Lett, 2015).

Structures are written as SMILES. Activity calls are given as the source filed them. No cut-off for these calls is given here. Some results are limits rather than exact numbers.

Data set [1] deals with Amyloid-beta precursor protein (Homo sapiens) (UniProt P05067). Put plainly: Stimulation of Amyloid beta (1 to 42) (unknown origin) oligomer assembly at Abeta:compound ratio of 0.0002 after 30 mins by single-site ELISA assay. An outline of the steps:
(§1)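 Oligomer formation was read in a single-site streptavidin-based assay using biotinyl-Aβ(1–42) at 0.01 µM. Aβ/inhibitor ratio was 0.0002, with 30 min incubation.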
(An ELISA detects its analyte on a solid surface through an enzyme-linked reagent.)

Data set [2] has the same target. Put plainly: Inhibition of Amyloid beta (1 to 40) (unknown origin) fibril formation at Abeta:compound ratio of 1:10 after 4 days by Thioflavin-T fluorescence assay. In a few lines: (§2)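 Aβ fibrillogenesis was measured by quantitative Thioflavin-T fluorescence with Aβ at 100 µM and Aβ:inhibitor at 1:10, or 1:1 for one compound. Signal was normalized to the fluorescence of the inhibitor-free control.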

Data set [3] is described as follows: Antioxidant activity assessed as DPPH radical scavenging activity at 10 uM after 30 mins. It counts as physicochemical. Conditions: 0.5 h. A general note: The DPPH test is a chemical assay of radical scavenging.
Data set [4] has as its target T1, Cholinesterase (Homo sapiens, UniProt P06276). The experiment in a line: Inhibition of BuChE (unknown origin) assessed as reduction in S-butyrylthiocholine chloride hydrolysis at 10 uM after 15 mins by Ellman method. In a few lines: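 Single-concentration screen of the commercial and synthetic sulfonamides. Read-out is percent inhibition of BuChE activity. Galanthamine serves as the reference standard.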
On the technique in general: Ellman's reagent forms a yellow product with free thiols.

In data set [5] the target is Amyloid-beta precursor protein (Homo sapiens) (UniProt P05067). The experiment in a line: Inhibition of Amyloid beta (1 to 42) (unknown origin) oligomer assembly at Abeta:compound ratio of 0.0002 after 30 mins by single-site ELISA assay. An outline of the steps:
as §1

Data set [6] has the same target. The experiment in a line: Stimulation of Amyloid beta (1 to 40) (unknown origin) fibril formation at Abeta:compound ratio of 1:10 after 4 days by Thioflavin-T fluorescence assay. An outline of the steps: as §2
Data set [7] addresses T1, Cholinesterase. Put plainly: Inhibition of BuChE (unknown origin) assessed as reduction in S-butyrylthiocholine chloride hydrolysis after 15 mins by Ellman method.
In data set [8] the target is Amyloid-beta precursor protein (Homo sapiens) (UniProt P05067). Put plainly: Inhibition of Amyloid beta (1 to 40) (unknown origin) fibril formation at Abeta:compound ratio of 1:10 after 4 days by atomic force microscopy. In a few lines: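 Aβ(1–40) was incubated for 4 days with or without inhibitor, at 100 µM Aβ and Aβ:inhibitor 1:10. Fibril morphology was imaged by atomic force microscopy against a solvent-treated control.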
Chain of Amyloid-beta precursor protein (Homo sapiens) (P05067 whole entry): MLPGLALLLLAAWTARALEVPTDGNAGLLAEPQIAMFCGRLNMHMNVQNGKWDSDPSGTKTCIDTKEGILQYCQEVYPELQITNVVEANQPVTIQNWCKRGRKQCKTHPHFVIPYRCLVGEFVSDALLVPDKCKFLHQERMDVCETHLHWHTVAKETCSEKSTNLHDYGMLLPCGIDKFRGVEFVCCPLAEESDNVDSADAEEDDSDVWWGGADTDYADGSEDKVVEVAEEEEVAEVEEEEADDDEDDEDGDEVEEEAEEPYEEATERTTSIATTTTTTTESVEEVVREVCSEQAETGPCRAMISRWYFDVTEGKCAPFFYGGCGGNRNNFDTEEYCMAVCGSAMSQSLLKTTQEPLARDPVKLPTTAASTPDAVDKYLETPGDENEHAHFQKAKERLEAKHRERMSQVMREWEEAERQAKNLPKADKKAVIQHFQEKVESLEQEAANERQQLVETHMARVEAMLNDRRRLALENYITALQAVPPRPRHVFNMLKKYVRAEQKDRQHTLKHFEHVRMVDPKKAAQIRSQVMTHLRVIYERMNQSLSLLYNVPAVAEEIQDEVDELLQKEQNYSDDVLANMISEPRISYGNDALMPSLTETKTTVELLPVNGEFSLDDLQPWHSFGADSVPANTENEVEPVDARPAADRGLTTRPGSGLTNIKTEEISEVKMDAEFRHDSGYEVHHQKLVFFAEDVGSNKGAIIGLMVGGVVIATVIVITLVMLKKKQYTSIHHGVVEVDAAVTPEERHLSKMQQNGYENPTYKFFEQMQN

Data set [9] deals with Acetylcholinesterase (Homo sapiens, UniProt P22303). Put plainly: Inhibition of AChE (unknown origin) assessed as reduction in acetylthiocholine iodide hydrolysis after 15 mins by Ellman method.
Chain of Acetylcholinesterase (P22303 whole entry): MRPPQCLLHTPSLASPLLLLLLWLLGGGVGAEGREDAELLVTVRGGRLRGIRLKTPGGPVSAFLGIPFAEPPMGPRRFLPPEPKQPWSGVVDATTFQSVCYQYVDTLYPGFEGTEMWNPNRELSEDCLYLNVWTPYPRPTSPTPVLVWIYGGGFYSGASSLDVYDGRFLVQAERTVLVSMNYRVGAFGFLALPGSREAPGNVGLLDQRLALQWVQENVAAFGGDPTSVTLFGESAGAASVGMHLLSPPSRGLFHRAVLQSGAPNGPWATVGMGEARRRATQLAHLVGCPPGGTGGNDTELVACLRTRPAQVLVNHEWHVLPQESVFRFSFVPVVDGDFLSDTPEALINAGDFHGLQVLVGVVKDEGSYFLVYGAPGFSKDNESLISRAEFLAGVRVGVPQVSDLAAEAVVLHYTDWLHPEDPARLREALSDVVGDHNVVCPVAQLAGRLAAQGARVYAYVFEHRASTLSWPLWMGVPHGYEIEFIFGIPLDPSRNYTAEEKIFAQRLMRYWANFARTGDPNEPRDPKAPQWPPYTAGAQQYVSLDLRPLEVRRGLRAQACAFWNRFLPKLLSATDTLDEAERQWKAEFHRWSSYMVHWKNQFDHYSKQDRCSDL
The target of data set [10] is Amyloid-beta precursor protein (Homo sapiens) (UniProt P05067). Put plainly: Inhibition of Amyloid beta (1 to 40) (unknown origin) fibril formation at Abeta:compound ratio of 1:1 after 4 days by Thioflavin-T fluorescence assay. Conditions: concentration not given here. In a few lines:
as §2

T1 sequence (P06276 whole entry): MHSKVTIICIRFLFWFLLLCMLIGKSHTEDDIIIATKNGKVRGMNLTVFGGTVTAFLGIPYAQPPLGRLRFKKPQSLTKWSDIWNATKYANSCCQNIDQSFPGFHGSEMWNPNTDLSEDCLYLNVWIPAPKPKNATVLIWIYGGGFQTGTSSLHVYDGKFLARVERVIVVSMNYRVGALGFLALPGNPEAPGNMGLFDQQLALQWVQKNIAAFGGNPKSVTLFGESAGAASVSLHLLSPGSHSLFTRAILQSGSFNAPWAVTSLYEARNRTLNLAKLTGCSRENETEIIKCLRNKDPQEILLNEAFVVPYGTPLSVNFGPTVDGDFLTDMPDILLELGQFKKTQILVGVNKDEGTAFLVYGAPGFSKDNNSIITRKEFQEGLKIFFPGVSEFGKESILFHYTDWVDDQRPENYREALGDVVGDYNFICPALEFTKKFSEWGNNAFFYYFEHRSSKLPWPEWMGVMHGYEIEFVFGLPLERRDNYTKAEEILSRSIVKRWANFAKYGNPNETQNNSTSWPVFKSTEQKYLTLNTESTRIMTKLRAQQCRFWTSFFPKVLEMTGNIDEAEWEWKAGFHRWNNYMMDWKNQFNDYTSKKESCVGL

Turning to `CC(C(O)c1ccccc1)N(C)CCCS(=O)(=O)NCCNc1cccc2ccccc12.Cl` (centres undefined), the outcome in data set [1] was Active. Further, the inhibition result in data set [2] was “Active”. The result in data set [3] was Active. For the same compound, in [4], the inhibition was greater than 40%.
As for `Oc1ccc(/C=C/c2cc(O)cc(O)c2)cc1` [RESVERATROL], the outcome in data set [3] was Active.
As for `O=S(=O)(CCCN1CCC(Cc2ccccc2)CC1)NCCNc1cccc2ccccc12`, the result in data set [1] was Active. Also, the inhibition in [2] (concentration not given here) is 60%; in [4] it was greater than 40%.
Consider `O=S(=O)(CCCN1CCN(c2ccccc2)CC1)NCCNc1cccc2ccccc12`, for which the outcome in data set [1] was Active. Besides, the inhibition result in data set [2] is “Active”. Moreover, the inhibition in data set [4] was greater than 40%.
As for `COc1ccc(S(N)(=O)=O)cc1`, the inhibition in [5] was less than 54%. Besides, in [6], the outcome was Active.
Take `O=S(=O)(CCCN1CCC(O)CC1)NCCNc1cccc2ccccc12`: in data set [1], the result was Active. In addition, the inhibition in [2] (concentration not given here) was found to be 64%.
Consider `O=C1c2ccccc2S(=O)(=O)N1CCCN(CCO)CCO`, for which the inhibition in data set [5] is less than 54%. The result in data set [6] was Active.
As to `O=S(=O)(CCCN1CCC(c2ccccc2)CC1)NCCNc1cccc2ccccc12`, the IC50 in [7] was 5080 nM. Also, the inhibition result in [8] was “Active”. In addition, in data set [1], the result was Active. Moreover, the inhibition in data set [2] (concentration not given here) worked out at 87%; in data set [4], 58%.
With `CC(NCCCS(=O)(=O)NCCNc1cccc2ccccc12)c1ccccc1` (centres undefined), in data set [1], the outcome was Active. In addition, the inhibition result in data set [2] was “Active”. Besides, the inhibition in [4] is greater than 40%.
For the compound `O=S(=O)(CCCN1CCN(Cc2ccccc2)CC1)NCCNc1cccc2ccccc12`, the results for the IC50 in data set [7] and in data set [9] were 2000 nM and 160 nM, respectively. The outcome in data set [1] was Active. Also, the inhibition was found to be 43% in [2] (concentration not given here) and 90% in data set [4]. In addition, the result in data set [3] was Active.
Regarding `O=C1c2ccccc2S(=O)(=O)N1CCO`, the inhibition in [5] is less than 54%. Also, the result in [6] was Active.
In the case of `O=C(NCCCCNC(=O)c1ccc2ccccc2c1)c1ccc2ccccc2c1`, the inhibition in data set [5] worked out at 99%. Besides, the inhibition result in data set [2] was “Active”.
As for `O=S(=O)(CCCN1CCOCC1)NCCNc1cccc2ccccc12`, in [1], the outcome was Active. In data set [2], the inhibition result was “Active”.
As to `Cl.O=S(=O)(CCCN(CCO)CCO)NCCNc1cccc2ccccc12`, the result in [1] was Active. In addition, the inhibition result in [2] was “Active”. Also, in data set [3], the outcome was Active.
Consider `O=S(=O)(CCCN1CCN(c2ncccn2)CC1)NCCNc1cccc2ccccc12`, for which the outcome in [1] was Active. For the same compound, in [2], the inhibition entry is “Active”.
On to `O=C1c2ccccc2S(=O)(=O)N1CCCN1CCN(Cc2ccccc2)CC1`, for which, in data set [5], the inhibition result was “inactive”. For the same compound, in data set [6], the result was Active.
Taken in the same sequence, the figures for `CCN(CC)CCN1C(=O)c2ccccc2S1(=O)=O` were less than 54% and “Active”.
As for `O=C(CCC(=O)NCCNc1cccc2ccccc12)NCCNc1cccc2ccccc12`, in data set [5], the inhibition amounted to 50%. For the same compound, the inhibition entry in [2] is “Active”.
For `O=S(=O)(CCCN1CCN(c2ccccn2)CC1)NCCNc1cccc2ccccc12`, the result in data set [1] was Active. Also, the inhibition entry in [2] is “Active”. Besides, the inhibition in [4] is greater than 40%.
Regarding `O=S(=O)(CCCNCCNc1cccc2ccccc12)NCCNc1cccc2ccccc12`, the IC50 in data set [7] was determined as 930 nM. Moreover, in data set [1], the result was Active. Besides, the results for the inhibition in data set [10] and in [4] were 45% and 99%, respectively.
In the case of `O=S(=O)(CCCNCCc1c[nH]c2ccccc12)NCCNc1cccc2ccccc12`, in [1], the outcome was Active. Besides, the inhibition entry in data set [2] was “Active”. For the same compound, in data set [4], the inhibition is greater than 80%.
Consider `O=S(=O)(CCCCl)NCCNc1cccc2ccccc12`, for which, in [1], the result was Active. Also, in data set [2], the inhibition result is “Active”.
`Cc1ccccc1S(N)(=O)=O`: the inhibition in [5] is less than 54%. In data set [6], the result was Active.
Taken in the same sequence, the figures for `CCN(CC)CCCN1C(=O)c2ccccc2S1(=O)=O` were less than 54% and “Active”.
As to `O=C1c2ccccc2S(=O)(=O)N1CCCN1CCC(O)CC1`, in [5], the inhibition was less than 54%. In addition, the result in [6] was Active.
Taken in the same sequence, the figures for `NS(=O)(=O)c1ccc([N+](=O)[O-])cc1` were less than 54% and “Active”.
Taken in the same sequence, the figures for `NS(=O)(=O)c1ccccc1Br` were less than 54% and “Active”.
As for `O=C1NS(=O)(=O)c2ccccc21` [SACCHARIN], the values for the inhibition in [5] and in data set [4] were less than 54% and 73%, respectively. In data set [7], the 50% inhibitory concentration (IC50) worked out at 3600 nM. For the same compound, in [6], the result was Active.

In general, inhibition refers to how much of the control response was suppressed. As usually defined, the IC50 is the concentration needed to halve the response being measured.
